In ChEMBL document CHEMBL1800047, “Design and synthesis of cyclic sulfonamides and sulfamates as new calcium sensing receptor agonists” (Bioorg Med Chem Lett, 2010):
Substitutions are numbered along the chain they refer to.

What was measured:
Format in all cases: functional, cell-based
[1] = biological target: T1, Extracellular calcium-sensing receptor (Rattus norvegicus) (UniProt P48442); assay: Agonist activity at rat CaSR expressed in CHO cells assessed as increase of calcium-induced inositol phosphate accumulation at 10 uM after 24 hrs by HTRF assay relative to calcium
T1 sequence (whole entry): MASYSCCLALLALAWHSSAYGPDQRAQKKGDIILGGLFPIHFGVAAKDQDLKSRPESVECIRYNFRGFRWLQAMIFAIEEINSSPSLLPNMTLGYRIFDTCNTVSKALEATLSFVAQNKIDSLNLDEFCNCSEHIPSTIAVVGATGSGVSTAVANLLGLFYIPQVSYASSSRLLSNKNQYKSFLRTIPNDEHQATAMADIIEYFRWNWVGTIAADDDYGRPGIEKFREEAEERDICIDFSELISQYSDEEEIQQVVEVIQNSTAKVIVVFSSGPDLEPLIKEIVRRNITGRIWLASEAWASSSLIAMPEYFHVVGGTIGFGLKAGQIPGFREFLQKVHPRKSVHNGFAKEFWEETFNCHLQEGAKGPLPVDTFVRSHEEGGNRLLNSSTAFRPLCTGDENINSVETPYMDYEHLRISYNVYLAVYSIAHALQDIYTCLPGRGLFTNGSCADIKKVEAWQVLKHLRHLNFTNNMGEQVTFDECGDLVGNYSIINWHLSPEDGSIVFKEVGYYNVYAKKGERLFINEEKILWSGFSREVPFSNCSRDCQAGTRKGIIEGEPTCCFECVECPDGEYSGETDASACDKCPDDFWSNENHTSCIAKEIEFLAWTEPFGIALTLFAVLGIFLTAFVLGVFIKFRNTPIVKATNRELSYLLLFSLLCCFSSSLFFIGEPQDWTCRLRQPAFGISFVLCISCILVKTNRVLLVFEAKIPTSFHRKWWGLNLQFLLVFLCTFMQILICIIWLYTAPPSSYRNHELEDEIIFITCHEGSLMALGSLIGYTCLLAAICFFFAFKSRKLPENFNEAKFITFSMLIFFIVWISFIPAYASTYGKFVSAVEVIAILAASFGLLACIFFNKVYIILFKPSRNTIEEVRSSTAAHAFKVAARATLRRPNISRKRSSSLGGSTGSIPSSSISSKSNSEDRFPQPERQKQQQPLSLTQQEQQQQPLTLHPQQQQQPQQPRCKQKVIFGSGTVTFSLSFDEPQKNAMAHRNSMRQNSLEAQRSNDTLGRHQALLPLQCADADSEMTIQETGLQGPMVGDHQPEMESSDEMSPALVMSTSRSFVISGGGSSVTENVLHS
Summary of the method: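 CHO cells stably expressing rat brain CaSR are grown in Ham's F-12 (0.3 mM Ca²⁺, 0.6 mM Mg²⁺) and seeded at 4 × 10⁴ cells/well. IP-One HTRF runs 24 h later: 10 min preincubation at 37 °C, then 10 µM compound (from 10 mM DMSO stock) with 3 mM Ca²⁺, 30 min at 37 °C. Values are % of 10 mM Ca²⁺ stimulation, mean with S.E.M.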

[2] = tested on: T2, Extracellular calcium-sensing receptor (Homo sapiens), P41180 [E837A]; assay: Agonist activity at human CaSR E837A mutant expressed in HEK293 cells assessed as increase of calcium-induced inositol phosphate accumulation at 10 uM after 48 hrs by HTRF assay relative to calcium
T2 sequence (whole entry): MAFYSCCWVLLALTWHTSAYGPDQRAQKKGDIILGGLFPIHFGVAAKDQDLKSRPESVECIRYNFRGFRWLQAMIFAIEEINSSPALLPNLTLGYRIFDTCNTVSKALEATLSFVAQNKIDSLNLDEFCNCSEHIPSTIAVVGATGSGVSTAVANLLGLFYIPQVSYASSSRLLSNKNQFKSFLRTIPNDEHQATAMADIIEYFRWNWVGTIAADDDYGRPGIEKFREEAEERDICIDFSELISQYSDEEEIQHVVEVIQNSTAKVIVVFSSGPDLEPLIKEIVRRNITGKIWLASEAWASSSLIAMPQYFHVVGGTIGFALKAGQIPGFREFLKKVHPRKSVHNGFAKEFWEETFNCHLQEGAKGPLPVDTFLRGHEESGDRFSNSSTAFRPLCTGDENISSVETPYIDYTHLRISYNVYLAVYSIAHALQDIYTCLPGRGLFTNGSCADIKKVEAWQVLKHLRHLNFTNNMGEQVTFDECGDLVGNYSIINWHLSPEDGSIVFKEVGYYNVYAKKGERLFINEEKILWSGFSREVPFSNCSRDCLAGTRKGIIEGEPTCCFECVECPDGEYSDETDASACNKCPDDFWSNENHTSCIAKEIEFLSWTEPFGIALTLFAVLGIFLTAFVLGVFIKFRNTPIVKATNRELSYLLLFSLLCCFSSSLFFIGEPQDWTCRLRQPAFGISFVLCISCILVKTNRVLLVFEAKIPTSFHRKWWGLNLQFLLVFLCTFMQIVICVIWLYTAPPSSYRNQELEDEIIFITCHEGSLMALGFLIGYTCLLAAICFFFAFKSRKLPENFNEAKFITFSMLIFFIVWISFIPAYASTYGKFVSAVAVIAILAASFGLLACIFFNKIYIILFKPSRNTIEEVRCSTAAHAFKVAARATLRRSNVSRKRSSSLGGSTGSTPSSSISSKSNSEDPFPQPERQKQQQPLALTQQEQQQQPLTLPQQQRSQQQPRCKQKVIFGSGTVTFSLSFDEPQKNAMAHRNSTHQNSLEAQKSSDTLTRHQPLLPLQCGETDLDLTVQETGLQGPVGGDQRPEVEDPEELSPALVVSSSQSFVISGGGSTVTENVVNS
Summary of the method: (§1)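 Wild-type or E837A mutant hCaSR (pcDNA3) transiently transfected into HEK293 cells (10⁷ cells, electroporation). Cells are plated on poly-D-lysine and assayed 48 h later. The assay uses a 10 min preincubation at 37 °C, then compound plus 3 mM Ca²⁺ for 30 min at 37 °C. IP-One HTRF read-out is 620/665 nm after 337 nm excitation. Values are % of 10 mM Ca²⁺ response, mean with S.E.M.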

[3] = biological target: T3, Extracellular calcium-sensing receptor (Homo sapiens) (UniProt P41180); assay: Agonist activity at human CaSR expressed in HEK293 cells assessed as increase of calcium-induced inositol phosphate accumulation at 10 uM after 48 hrs by HTRF assay relative to calcium; summary of the method: as §1
T3 sequence (whole entry): T2 sequence (whole entry) with A837E, Q1011E

Row | SMILES | Activity [1] [%] | Activity [2] [%] | Activity [3] [%]
1 | C[C@@H](NC[C@@H]1NS(=O)(=O)c2ccccc2-c2ccccc21)c1cccc2ccccc12 | 19 | – | –
2 | C[C@@H](NC[C@H]1NS(=O)(=O)c2ccccc2-c2ccccc21)c1cccc2ccccc12 | 29 | – | –
3 | C[C@@H](NCc1cc2ccccc2[nH]1)c1cccc2ccccc12 | 95 | 41 | 94
4 | C[C@@H](N[C@@H]1CNS(=O)(=O)c2ccccc21)c1cccc2ccccc12 | 13 | – | –
5 | C[C@@H](N[C@H]1CNS(=O)(=O)c2ccccc21)c1cccc2ccccc12 | 30 | – | –
6 | C[C@@H](NC1CNS(=O)(=O)Oc2ccccc2C1)c1cccc2ccccc12 (single isomer, unassigned; diastereomer 1) | 67 | 1 | 67
7 | C[C@@H](NCC1CCc2ccccc2S(=O)(=O)N1)c1cccc2ccccc12 (single isomer, unassigned; diastereomer 1) | 75 | 3 | 70
8 | C[C@@H](NCC1Cc2ccccc2OS(=O)(=O)N1)c1cccc2ccccc12 (single isomer, unassigned; diastereomer 1) | 85 | 51 | 75
9 | C[C@@H](NCC1Cc2ccccc2S(=O)(=O)N1)c1cccc2ccccc12 (single isomer, unassigned; diastereomer 1) | 71 | 22 | 73
10 | C[C@@H](NCC1NS(=O)(=O)c2ccccc21)c1cccc2ccccc12 (single isomer, unassigned; diastereomer 1) | 57 | 11 | 58
11 | C[C@@H](NC1CNS(=O)(=O)Oc2ccccc2C1)c1cccc2ccccc12 (single isomer, unassigned; diastereomer 2) | 17 | 1 | 2
12 | C[C@@H](NCC1CCc2ccccc2S(=O)(=O)N1)c1cccc2ccccc12 (single isomer, unassigned; diastereomer 2) | 37 | 1 | 40
13 | C[C@@H](NCC1Cc2ccccc2OS(=O)(=O)N1)c1cccc2ccccc12 (single isomer, unassigned; diastereomer 2) | 76 | 27 | 65
14 | C[C@@H](NCC1Cc2ccccc2S(=O)(=O)N1)c1cccc2ccccc12 (single isomer, unassigned; diastereomer 2) | 69 | 10 | 64
15 | C[C@@H](NCC1NS(=O)(=O)c2ccccc21)c1cccc2ccccc12 (single isomer, unassigned; diastereomer 2) | 39 | 11 | 51
